The test system of data set [1] is COS-7. Briefly: Inhibition of HIV1 Nef-SH3Hck interaction in COS7 cells at 20 uM after 36 hrs by mammalian two-hybrid assay. As to conditions: Human immunodeficiency virus 1. Type of data set: cell-based. An outline of the steps: (§1)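 Firefly luciferase reports interaction, Renilla luciferase (from GAL4–SH3Hck construct) normalizes transfection and viability; inhibition from reduced LucFF:LucRN ratio. Dose series 2–32 μM; screening at 20 μM.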

Data set [2] relates to Human immunodeficiency virus 1. As to the kind of experiment: Reduction of HIV1 Nef-SH3Hck protein interaction at 0.1 uM by GST pull-down method.
For data set [3], the target named is T1, DNA-binding protein inhibitor ID-1 (Homo sapiens) (UniProt P41134).
T1 sequence (whole entry): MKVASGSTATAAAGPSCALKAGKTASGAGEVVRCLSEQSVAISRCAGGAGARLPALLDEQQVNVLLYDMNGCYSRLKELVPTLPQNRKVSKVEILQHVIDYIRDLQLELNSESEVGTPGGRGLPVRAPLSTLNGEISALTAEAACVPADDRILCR
As to the kind of experiment: Reduction of Id-MyoD interaction in COS7 cells at 32 uM after 36 hrs by mammalian two-hybrid assay. The arrangement: scale not given: the % may be the effect or the level left. As to conditions: COS-7. Type of data set: cell-based. An outline of the steps: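 Specificity counterscreen: Id–MyoD mammalian two-hybrid in COS7 cells, compounds at 2, 4, 8, 16, 32 μM for 36 h; read-out as normalized firefly:Renilla luciferase ratio.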

Data set [4] concerns Human immunodeficiency virus 1. As to the kind of experiment: Reduction in HIV1 Nef-mediated CD4 down regulation in human PBMC after 3 hrs.
Data set [5] relates to Human immunodeficiency virus 1. As to the kind of experiment: Reduction of HIV1 Nef-mediated MHC class 1 down regulation in human PBMC after 3 hrs.
Data set [6] has as its system COS-7. Briefly: Reduction of HIV1 Nef-SH3Hck protein interaction in COS7 cells assessed as reduction of LucFF:LucRN ratio at 32 uM after 36 hrs by mammalian two-hybrid assay. The note with it: Human immunodeficiency virus 1. Also on record: scale not given: the % may be the effect or the level left. Type of data set: cell-based. An outline of the steps:
as §1

The nature of data set [7]: Binding affinity to HIV1 Nef by isothermal titration calorimetry method. Also on record: species or system Human immunodeficiency virus 1. The method, boiled down:
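Nef57–205 dialyzed in ITC buffer (20 mM Hepes pH 7.0, 100 mM NaCl, 5% DMSO), 15–25 μM in cell; inhibitor 300–400 μM in same buffer (DMSO 5%) injected 10–15 μl every 300 s at 25°C; heat of dilution into buffer alone subtracted; apparent KD from titration.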
In general terms: ITC needs no label: the signal is the heat of the interaction.

Data set [8] is described as follows: Toxicity against african green monkey COS7 cells assessed as cell viability upto 100 uM. Type of data set: cell-based. The note with it: chlorocebus aethiops, cos-7.

Active and inactive are the calls of the source. No cut-off for these calls is given here.

As usually defined, the inhibition is the relative decrease from the control value, in per cent. As a reminder, the Kd is the equilibrium constant for the complex coming apart.

In the data set with COS-7 [1], `c1ccc(/C(=N/Nc2nc3ccccc3s2)c2ccccn2)cc1.c1ccc(/C(=N\Nc2nc3ccccc3s2)c2ccccn2)cc1` showed an inhibition of 57.2%.
In the case of `CC(C)(C)c1ccc(OC(=O)Nc2ccc(O)c(C(=O)O)c2)cc1`, the outcome in data set [2] was Active. The Activity was 17% in data set [3], “Dose-dependent effect” in data set [5], 77% in the data set with COS-7 [6] and “Non-toxic” in data set [8]. The outcome in data set [4] was inactive. Moreover, the inhibition in the data set on COS-7 [1] was determined as 73.4%. In addition, the Kd in data set [7] was found to be 1800 nM.
In the data set on COS-7 [1], `O=C(O)CCC(=O)c1ccc2ccc3cccc4ccc1c2c34` yielded an inhibition of 58.4%.
On to `COc1cc2ccccc2c2cc([N+](=O)[O-])oc12`, for which, in the data set on COS-7 [1], the inhibition was found to be 53.8%. The molecule also gave a Kd in data set [7] of 11000 nM.
Molecule `Cc1cc(OCc2nc(N)nc(N)c2-c2ccc(Cl)c(Cl)c2)ccc1[N+](=O)[O-]` registered an inhibition with COS-7 [1] of 57.5%.
For `CN(C)c1ccc2nc3c(C(=O)O)cc(=O)c(O)c-3oc2c1`, the inhibition with COS-7 [1] turned out to be 80.4%. The molecule further registered a Kd in data set [7] of 1300 nM.
Molecule `CC(C)(C)c1ccc(OCC(=O)Nc2cccc(C(=O)O)c2)cc1` gave an inhibition in the data set on COS-7 [1] of 75%. The molecule further gave a Kd in data set [7] of 980 nM. Moreover, in data set [8], the Activity result is reported as “Non-toxic”.
Consider `O=C(O)CCCc1ccc2ccc3ccccc3c2c1`, for which, in the data set with COS-7 [1], the inhibition amounted to 63.2%. Further, the Kd in data set [7] came to 6700 nM.

Source of the values: ChEMBL document CHEMBL1147089, “Protein protein interaction inhibition (2P2I) combining high throughput and virtual screening: Application to the HIV-1 Nef protein” (Proc Natl Acad Sci U S A, 2007).
